In ChEMBL document CHEMBL1629560, “Gain-of-function mutations in the transcription factor MRR1 are responsible for overexpression of the MDR1 efflux pump in fluconazole-resistant Candida dubliniensis strains” (2008):
≈ marks a conversion by molar mass, not a printed value.

Experiments:
Candida dubliniensis [1] = experiment: Antimicrobial activity against Candida dubliniensis harboring MRR1 CM1 mutant gene by microdilution method; type: functional
Summary of the method: (§1)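 MRR1 alleles were expressed from the ADH1 promoter as single-copy integrations in C. albicans SC5314 mrr1Δ mutants, selected with nourseothricin. Broth microdilution was run in HR medium with NaHCO3 and 0.2 M phosphate buffer (pH 7.2), using serial twofold dilutions. Starting assay concentrations were fluconazole 200 μg/ml, cerulenin 50 μg/ml and brefeldin A 200 μg/ml.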

Candida albicans [2] = experiment: Antimicrobial activity against Candida albicans harboring MRR1 CD51-2A mutant gene by microdilution method
Candida dubliniensis [3] = experiment: Antimicrobial activity against Candida dubliniensis harboring MRR1 CM2 mutant gene by microdilution method; type: functional; summary of the method: as §1
Candida albicans [4] = experiment: Antimicrobial activity against wild-type Candida albicans SC5314 by microdilution method; type: functional
Summary of the method: (§2)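 Broth microdilution was run in HR medium with NaHCO3 and 0.2 M phosphate buffer (pH 7.2), using serial twofold dilutions. Starting assay concentrations were fluconazole 200 μg/ml, cerulenin 50 μg/ml and brefeldin A 200 μg/ml. Fluconazole stock was prepared in water; cerulenin and brefeldin A stocks were in DMSO. Strains were kept at −80°C and subcultured on YPD at 30°C.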

Candida albicans [5] = experiment: Antimicrobial activity against Candida albicans harboring P683S mutation in MRR1F5 gene by microdilution method
Candida albicans [6] = experiment: Antimicrobial activity against Candida albicans harboring MRR1 CD51-2B mutant gene by microdilution method
Candida albicans [7] = experiment: Antimicrobial activity against mrr1-deficient Candida albicans by microdilution method; type: functional; summary of the method: as §2
Candida albicans [8] = experiment: Antimicrobial activity against Candida albicans harboring MRR1 gene by microdilution method; type: functional; summary of the method: as §1
Candida dubliniensis [9] = experiment: Antimicrobial activity against Candida dubliniensis harboring MRR1 CD57 mutant gene by microdilution method; type: functional; summary of the method: as §1
Candida albicans [10] = experiment: Antimicrobial activity against Candida albicans harboring MRR1 CD57A mutant gene by microdilution method
Candida dubliniensis [11] = experiment: Antimicrobial activity against Candida dubliniensis harboring MRR1 CD57B mutant gene by microdilution method; type: functional; summary of the method: as §1

Q: What does the source list for C[C@H]1CCC/C=C/[C@@H]2C[C@H](O)C[C@H]2[C@H](O)/C=C/C(=O)O1 [BREFELDIN A]?
A: MIC (Candida dubliniensis [1]): 1.56 µg/mL (≈ 5.56 µM); MIC (Candida albicans [2]): 12.5 µg/mL (≈ 44.6 µM); MIC (Candida dubliniensis [3]): 12.5 µg/mL (≈ 44.6 µM); MIC (Candida albicans [4]): 1.56 µg/mL (≈ 5.56 µM); MIC (Candida albicans [5]): 25 µg/mL (≈ 89.2 µM); MIC (Candida albicans [6]): 3.13 µg/mL (≈ 11.2 µM); MIC (Candida albicans [7]): 1.56 µg/mL (≈ 5.56 µM); MIC (Candida albicans [8]): 1.56 µg/mL (≈ 5.56 µM); MIC (Candida dubliniensis [9]): 1.56 µg/mL (≈ 5.56 µM); MIC (Candida albicans [10]): 12.5 µg/mL (≈ 44.6 µM); MIC (Candida dubliniensis [11]): 12.5 µg/mL (≈ 44.6 µM)

Q: What does the source list for C/C=C/C/C=C/CCC(=O)[C@H]1O[C@H]1C(N)=O [CERULENIN]?
A: MIC (Candida dubliniensis [1]): 0.2 µg/mL (≈ 0.896 µM); MIC (Candida albicans [2]): 3.13 µg/mL (≈ 14 µM); MIC (Candida dubliniensis [3]): 3.13 µg/mL (≈ 14 µM); MIC (Candida albicans [4]): 0.2 µg/mL (≈ 0.896 µM); MIC (Candida albicans [5]): 6.25 µg/mL (≈ 28 µM); MIC (Candida albicans [6]): 0.78 µg/mL (≈ 3.49 µM); MIC (Candida albicans [7]): 0.2 µg/mL (≈ 0.896 µM); MIC (Candida albicans [8]): 0.2 µg/mL (≈ 0.896 µM); MIC (Candida dubliniensis [9]): 0.2 µg/mL (≈ 0.896 µM); MIC (Candida albicans [10]): 3.13 µg/mL (≈ 14 µM); MIC (Candida dubliniensis [11]): 3.13 µg/mL (≈ 14 µM)

Q: With OC(Cn1cncn1)(Cn1cncn1)c1ccc(F)cc1F [FLUCONAZOLE] as the compound, how does the MIC (Candida dubliniensis [1]) read?
A: 0.1 µg/mL (≈ 0.327 µM)

Q: What about the MIC (Candida albicans [2]) of the same compound?
A: 0.78 µg/mL (≈ 2.55 µM)

Q: What about the MIC (Candida dubliniensis [3]) of the same compound?
A: 0.78 µg/mL (≈ 2.55 µM)

Q: And the MIC (Candida albicans [4])?
A: 0.1 µg/mL (≈ 0.327 µM)

Q: And the MIC (Candida albicans [5])?
A: 3.13 µg/mL (≈ 10.2 µM)

Q: And the MIC (Candida albicans [6])?
A: 0.39 µg/mL (≈ 1.27 µM)

Q: And the MIC (Candida albicans [7])?
A: 0.1 µg/mL (≈ 0.327 µM)

Q: And the MIC (Candida albicans [8])?
A: 0.1 µg/mL (≈ 0.327 µM)

Q: And the MIC (Candida dubliniensis [9])?
A: 0.1 µg/mL (≈ 0.327 µM)

Q: And the MIC (Candida albicans [10])?
A: 0.78 µg/mL (≈ 2.55 µM)

Q: And the MIC (Candida dubliniensis [11])?
A: 0.78 µg/mL (≈ 2.55 µM)
